# Measurements from ChEMBL document CHEMBL2034854, “Design, synthesis and biological evaluation of novel amino acid ureido derivatives as aminopeptidase N/CD13 inhibitors” (Bioorg Med Chem, 2012).
# The source made the active and inactive calls. The rule behind the calls is not given here.
# What was measured:
# Aminopeptidase N [1] = target: T1, Aminopeptidase N (Sus scrofa, UniProt P15145); assay: Inhibition of pig kidney APN using L-Leu-p-nitroanilide as substrate incubated for 5 mins prior to substrate addition measured after 30 mins by UV/VIS spectrophotometry
# T1 sequence (P15145 whole entry): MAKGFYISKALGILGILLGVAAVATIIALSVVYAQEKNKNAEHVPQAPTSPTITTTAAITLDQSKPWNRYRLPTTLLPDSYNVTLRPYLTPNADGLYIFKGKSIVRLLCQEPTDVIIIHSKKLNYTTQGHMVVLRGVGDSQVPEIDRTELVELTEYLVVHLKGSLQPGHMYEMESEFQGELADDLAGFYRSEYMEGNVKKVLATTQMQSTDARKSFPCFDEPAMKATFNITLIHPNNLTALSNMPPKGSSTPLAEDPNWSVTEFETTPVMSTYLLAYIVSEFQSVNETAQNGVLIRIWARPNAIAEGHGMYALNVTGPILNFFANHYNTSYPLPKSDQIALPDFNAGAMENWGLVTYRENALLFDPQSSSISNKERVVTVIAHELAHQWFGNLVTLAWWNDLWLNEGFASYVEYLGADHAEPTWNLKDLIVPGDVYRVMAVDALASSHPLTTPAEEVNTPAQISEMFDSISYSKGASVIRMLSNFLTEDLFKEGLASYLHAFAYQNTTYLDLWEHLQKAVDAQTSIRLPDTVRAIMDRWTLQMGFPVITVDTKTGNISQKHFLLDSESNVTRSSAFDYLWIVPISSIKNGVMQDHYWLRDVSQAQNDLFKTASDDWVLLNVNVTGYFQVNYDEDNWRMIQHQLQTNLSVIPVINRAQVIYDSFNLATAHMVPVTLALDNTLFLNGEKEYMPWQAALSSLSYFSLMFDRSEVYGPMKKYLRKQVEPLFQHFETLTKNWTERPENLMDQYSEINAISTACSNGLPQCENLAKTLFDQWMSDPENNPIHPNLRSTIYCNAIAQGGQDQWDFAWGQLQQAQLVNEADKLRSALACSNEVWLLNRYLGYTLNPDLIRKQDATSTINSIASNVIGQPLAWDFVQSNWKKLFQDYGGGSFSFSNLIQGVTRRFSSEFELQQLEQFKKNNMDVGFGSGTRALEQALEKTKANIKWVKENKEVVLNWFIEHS
# Procedure, shortened: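 Porcine kidney microsomal APN, 6 μg/mL final, in 50 mM PBS pH 7.2 with 0.5% DMSO final. Inhibitor and enzyme preincubated 5 min at room temperature. Percent inhibition from control and zero-setting OD; IC50 calculated.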
# [2] = Antiproliferative activity against human ES2 cells after 48 hrs by MTT assay; assay type: functional, cell-based; settings: ES-2, 48 h
# Procedure, shortened: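 ES-2 cells grown in RPMI-1640 with 10% FBS, seeded 8000 per well and left to adhere 10 h. Compounds then added at a range of concentrations in the same medium with 0.1% DMSO, 48 h at 37 °C in CO2. MTT added for 4 h; formazan dissolved in DMSO, read at 590 nm. Inhibition from control and zero-setting OD; IC50 calculated; three assays.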
# ES2 [3] = assay: Antimetastatic activity against human ES2 cells assessed as inhibition of migration through transwell chamber without matrigel coating at 100 ug/mL after 3 hrs by crystal voilet staining; assay type: functional, cell-based
# Procedure, shortened: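 Uncoated transwell inserts. Upper chamber holds compound at 100 µg/mL in RPMI-1640 with 1% FBS, 0.1% DMSO final, plus ES-2 cells (60000 per well). Migration 3 h at 37 °C in CO2. Upper-side cells swabbed away; migrated cells fixed and stained with 0.1% crystal violet, extracted with 33% acetic acid, read at 595 nm. Rate uses treated, control and blank OD. Repeated ≥3 times in triplicate.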
# [4] = target: 72 kDa type IV collagenase (Homo sapiens, UniProt P08253); assay: Inhibition of recombinant MMP2 using succinylated gelatin as substrate incubated for 10 mins prior to substrate addition measured after 1 hr by UV/VIS spectrophotometry
# Procedure, shortened: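 Recombinant MMP-2 and compound, both in 50 mM sodium borate pH 8.5, held 10 min at 37 °C. Succinylated gelatin then added for 60 min at 37 °C. Free amines developed with 0.03% picrylsulfonic acid, 20 min at room temperature, read at 450 nm. Inhibition from control and zero-setting OD; IC50 calculated; three assays, SD <10% of means.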
# Aminopeptidase N [5] = target: Aminopeptidase N (Homo sapiens, UniProt P15144); assay: Inhibition of APN in human ES2 cell surface using L-Leu-p-nitroanilide as substrate incubated for 5 mins prior to substrate addition measured after 1 hr by UV/VIS spectrophotometry
# Procedure, shortened: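 Enzyme source: intact ES-2 cells, 2 × 10^5 per well, in 10 mM PBS pH 7.4 with 0.1% DMSO final. Inhibitors preincubated with cells 5 min at room temperature. L-Leu-p-nitroanilide then added, 1 h at 37 °C. Inhibition from control and zero-setting OD; IC50 calculated; mean ± SD of three assays.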
# ES2 [6] = assay: Antimetastatic activity against human ES2 cells assessed as inhibition of invasion through transwell chamber with matrigel coating after 8 hrs by crystal voilet staining; assay type: functional, cell-based
# Procedure, shortened: (§1)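 ES-2 cells (100,000 per insert) in RPMI-1640 with 1% FBS placed on Matrigel inserts rehydrated 2 h; lower chamber RPMI-1640 with 10% FBS. Compound at 10 and 100 μg/mL with 0.1% DMSO final added to upper chamber. Invasion 8 h at 37 °C in CO2. Non-invading cells swabbed off; remaining cells fixed and crystal-violet stained, counted in five random ×100 fields per insert. At least three experiments, triplicates.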
# [7] = Antimetastatic activity against human ES2 cells assessed as inhibition of invasion through transwell chamber with matrigel coating at 10 to 100 ug/mL after 8 hrs by crystal voilet staining relative to control; assay type: functional; procedure, shortened: as §1
# Sequence of 72 kDa type IV collagenase (P08253 whole entry): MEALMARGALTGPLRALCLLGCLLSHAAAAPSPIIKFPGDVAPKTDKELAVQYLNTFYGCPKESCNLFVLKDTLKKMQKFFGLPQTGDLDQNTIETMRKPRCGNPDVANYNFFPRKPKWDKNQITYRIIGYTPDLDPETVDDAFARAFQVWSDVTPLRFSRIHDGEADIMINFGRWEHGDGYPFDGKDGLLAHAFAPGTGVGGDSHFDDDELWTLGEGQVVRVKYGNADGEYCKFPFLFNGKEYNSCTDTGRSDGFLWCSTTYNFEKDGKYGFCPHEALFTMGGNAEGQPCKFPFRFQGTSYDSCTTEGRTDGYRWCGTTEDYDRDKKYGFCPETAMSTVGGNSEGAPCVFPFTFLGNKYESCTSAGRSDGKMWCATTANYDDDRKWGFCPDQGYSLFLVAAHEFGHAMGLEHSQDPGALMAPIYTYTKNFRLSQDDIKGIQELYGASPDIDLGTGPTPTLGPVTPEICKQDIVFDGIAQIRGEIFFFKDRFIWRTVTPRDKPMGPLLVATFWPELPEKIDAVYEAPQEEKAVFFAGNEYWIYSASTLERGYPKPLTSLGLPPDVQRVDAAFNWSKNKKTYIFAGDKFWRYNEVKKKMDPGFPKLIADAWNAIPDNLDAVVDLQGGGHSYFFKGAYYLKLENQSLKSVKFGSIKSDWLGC
# Sequence of Aminopeptidase N (Homo sapiens, UniProt P15144) (P15144 whole entry): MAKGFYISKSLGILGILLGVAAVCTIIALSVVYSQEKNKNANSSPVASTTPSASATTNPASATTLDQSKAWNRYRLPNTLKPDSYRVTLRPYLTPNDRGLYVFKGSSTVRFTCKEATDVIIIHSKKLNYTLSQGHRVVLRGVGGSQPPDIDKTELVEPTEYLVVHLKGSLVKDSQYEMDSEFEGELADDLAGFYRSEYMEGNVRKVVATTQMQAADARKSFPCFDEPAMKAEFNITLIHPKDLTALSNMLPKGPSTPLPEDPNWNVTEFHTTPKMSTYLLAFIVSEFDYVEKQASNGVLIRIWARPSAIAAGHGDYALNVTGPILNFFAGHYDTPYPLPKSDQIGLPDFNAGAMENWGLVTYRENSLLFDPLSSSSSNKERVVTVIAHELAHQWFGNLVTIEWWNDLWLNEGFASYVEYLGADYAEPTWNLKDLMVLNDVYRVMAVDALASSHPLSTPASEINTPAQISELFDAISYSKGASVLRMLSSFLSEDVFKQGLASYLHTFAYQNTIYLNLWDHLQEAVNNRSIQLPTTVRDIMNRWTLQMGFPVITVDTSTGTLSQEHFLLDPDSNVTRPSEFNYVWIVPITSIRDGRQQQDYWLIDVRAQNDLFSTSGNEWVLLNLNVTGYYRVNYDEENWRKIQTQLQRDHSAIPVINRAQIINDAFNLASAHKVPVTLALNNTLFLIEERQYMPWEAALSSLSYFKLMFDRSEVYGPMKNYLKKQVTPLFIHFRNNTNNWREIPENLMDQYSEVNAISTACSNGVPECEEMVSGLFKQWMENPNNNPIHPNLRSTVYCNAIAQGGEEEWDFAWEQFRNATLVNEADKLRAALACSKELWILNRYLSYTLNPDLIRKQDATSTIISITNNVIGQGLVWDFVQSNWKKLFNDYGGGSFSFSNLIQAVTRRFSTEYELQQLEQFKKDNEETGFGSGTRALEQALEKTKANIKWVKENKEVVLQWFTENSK
Compound,IC50 (Aminopeptidase N [1]) [µM],other results
CC(C)C[C@H](NC(=O)NC(C)(C)C)C(=O)NO,> 100,–
CC(C)[C@H](NC(=O)NC(C)(C)C)C(=O)NO,> 100,–
CC(C)C[C@H](NC(=O)NC1CCCCC1)C(=O)NO,> 100,–
CC(C)[C@H](NC(=O)NCCc1ccccc1)C(=O)NO,> 100,–
C[C@H](NC(=O)NC(C)(C)C)C(=O)NO,> 100,–
O=C(N[C@@H](Cc1ccccc1)C(=O)NO)N[C@@H](Cc1ccccc1)C(=O)NO,> 100,–
C[C@H](NC(=O)NCc1ccccc1)C(=O)NO,21,–
O=C(NCc1ccccc1)N[C@@H](Cc1ccccc1)C(=O)NO,5.6,IC50 [2]: 510 µM; inhibition (ES2 [3]): inactive; IC50 [4]: > 500 µM; IC50 (Aminopeptidase N [5]): 16 µM
CSCC[C@H](NC(=O)NCc1ccccc1)C(=O)NO,3.8,IC50 [2]: > 1000 µM; IC50 [4]: > 500 µM; IC50 (Aminopeptidase N [5]): 22 µM
CC(C)(C)NC(=O)N[C@@H](Cc1ccccc1)C(=O)NO,> 100,–
CC(C)C[C@H](NC(=O)[C@@H](O)[C@H](N)Cc1ccccc1)C(=O)O [UBENIMEX],–,IC50 [2]: 490 µM
C[C@H](NC(=O)NCCc1ccccc1)C(=O)NO,21,–
CC(C)C[C@H](NC(=O)N[C@@H](CC(C)C)C(=O)NO)C(=O)NO,> 100,–

# Further lines, with some results ahead:
IC50 (Aminopeptidase N [1]) [µM],Compound,other results
17,CC(C)[C@H](NC(=O)NCc1ccccc1)C(=O)NO,–
18,CC(C)C[C@H](NC(=O)OCCc1ccccc1)C(=O)NO,–
4.1,CC[C@H](C)[C@H](NC(=O)NCc1ccccc1)C(=O)NO,IC50 [2]: 770 µM; inhibition (ES2 [3]): inactive; IC50 [4]: > 500 µM; IC50 (Aminopeptidase N [5]): 39 µM
32,O=C(CNC(=O)NCc1ccccc1)NO,–
> 100,CSCC[C@H](NC(=O)NC(C)(C)C)C(=O)NO,–
> 100,CC[C@H](C)[C@H](NC(=O)NCCc1ccccc1)C(=O)NO,–
9.1,CC(C)C[C@H](NC(=O)OCc1ccccc1)C(=O)NO,–
> 100,CC[C@H](C)[C@H](NC(=O)NC(C)(C)C)C(=O)NO,–
1.1,CC(C)C[C@H](NC(=O)NCCc1ccccc1)C(=O)NO,IC50 [2]: 96 µM; inhibition (ES2 [3]): inactive; IC50 [4]: > 500 µM; inhibition (ES2 [6]): Dose-dependent effect; IC50 (Aminopeptidase N [5]): 5.1 µM; inhibition (INH) [7]: 55%
6.5,O=C(NCCc1ccccc1)N[C@@H](Cc1ccccc1)C(=O)NO,–
> 100,CSCC[C@H](NC(=O)NCCc1ccccc1)C(=O)NO,–
52,O=C(CNC(=O)NCCc1ccccc1)NO,–
> 100,CC(C)(C)NC(=O)NCC(=O)NO,–
